Measurements published in ChEMBL document CHEMBL3808334, “Synthesis and in vitro evaluation of novel triazine analogues as anticancer agents and their interaction studies with bovine serum albumin” (Eur J Med Chem, 2016).

Columns and labels:
[1] = Growth inhibition of human LOXIMVI cells assessed as cell growth at 10^-8 M incubated for 48 hrs by sulforhodamine B assay; type: functional; conditions: LOX IMVI, read-out: Activity
SN12C = assay: Growth inhibition of human SN12C cells assessed as cell growth at 10^-8 M incubated for 48 hrs by sulforhodamine B assay; type: functional; conditions: read-out: Activity
[2] = Growth inhibition of human TK10 cells assessed as cell growth at 10^-4 M incubated for 48 hrs by sulforhodamine B assay; type: functional; conditions: TK-10, 48 h, read-out: Activity
[3] = Growth inhibition of human UO31 cells assessed as cell growth at 10 uM incubated for 48 hrs by sulforhodamine B assay; type: functional; conditions: UO-31, 48 h, read-out: Activity
SK-MEL-2 [4] = assay: Growth inhibition of human SK-MEL-2 cells assessed as cell growth at 10^-4 M incubated for 48 hrs by sulforhodamine B assay; type: functional; conditions: SK-MEL-2, 48 h, read-out: Activity
EKVX = assay: Growth inhibition of human EKVX cells assessed as cell growth at 10 uM incubated for 48 hrs by sulforhodamine B assay; type: functional; conditions: read-out: Activity
How it was run: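 Primary screen at one dose (10 µM) across 60 human cancer cell lines. Readout was growth percent relative to untreated control and time-zero.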

Malme-3M = assay: Growth inhibition of human MALME-3M cells assessed as cell growth at 10^-6 M incubated for 48 hrs by sulforhodamine B assay; type: functional; conditions: read-out: Activity
Albumin = Albumin (Bos taurus, UniProt P02769); assay: Binding affinity to bovine serum albumin assessed as hyperchromicity in absorption spectra up to 20 uM after 5 mins by UV-visible spectroscopic analysis relative to control; type: ADME; conditions: cattle, isolated protein
How it was run: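 UV-visible absorption titration of 10 µM BSA in 0.1 M phosphate buffer pH 7.4 with increasing compound, 0–20 µM. Compounds diluted from DMSO stocks into buffer. Spectra recorded 200–800 nm in a 1 cm quartz cell at 300 K after 5 min equilibration. The BSA band is at 279 nm; changes are compared with BSA alone.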

A498 = assay: Growth inhibition of human A498 cells assessed as cell growth at 10^-7 M incubated for 48 hrs by sulforhodamine B assay; type: functional; conditions: A498, 48 h, read-out: Activity
How it was run: (§1)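 Five-dose assay: five concentrations from 10-fold or ½-log serial dilutions. Cells are plated at 5,000–40,000 per well according to doubling time, grown 24 h, then exposed 48 h at 37 °C, 5% CO₂. Fixed with cold 50% TCA (final addition) for 60 min at 4 °C and stained with 0.4% SRB in 1% acetic acid. Bound dye is solubilized in 10 mM Tris base and read at 515 nm. GI₅₀ is where [(Ti−Tz)/(C−Tz)]×100 = 50, with a time-zero plate as Tz.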

SK-MEL-2 [5] = assay: Growth inhibition of human SK-MEL-2 cells assessed as cell growth at 10^-5 M incubated for 48 hrs by sulforhodamine B assay; type: functional; conditions: SK-MEL-2, 48 h, read-out: Activity
A549 = assay: Growth inhibition of human A549/ATCC cells assessed as cell growth at 10^-7 M incubated for 48 hrs by sulforhodamine B assay; type: functional; conditions: A549, 48 h, read-out: Activity; how it was run: as §1
[6] = Growth inhibition of human SF539 cells assessed as cell growth at 10^-7 M incubated for 48 hrs by sulforhodamine B assay; type: functional; conditions: SF-539, 48 h, read-out: Activity
[7] = Growth inhibition of human HCC2998 cells assessed as cell growth at 10^-4 M incubated for 48 hrs by sulforhodamine B assay; type: functional; conditions: HCC 2998, 48 h, read-out: Activity
SR = assay: Growth inhibition of human SR cells assessed as cell growth at 10^-6 M incubated for 48 hrs by sulforhodamine B assay; type: functional; conditions: read-out: Activity
NCI-H226 = assay: Growth inhibition of human NCI-H226 cells assessed as cell growth at 10^-6 M incubated for 48 hrs by sulforhodamine B assay; type: functional; conditions: NCI-H226, 48 h, read-out: Activity
NCI-H322M [8] = assay: Growth inhibition of human NCI-H322M cells assessed as cell growth at 10^-8 M incubated for 48 hrs by sulforhodamine B assay; type: functional; conditions: read-out: Activity
[9] = Growth inhibition of human SNB75 cells assessed as cell growth at 10^-4 M incubated for 48 hrs by sulforhodamine B assay; type: functional; conditions: SNB-75, 48 h, read-out: Activity
SK-MEL-5 = assay: Growth inhibition of human SK-MEL-5 cells assessed as cell growth at 10^-8 M incubated for 48 hrs by sulforhodamine B assay; type: functional; conditions: SK-MEL-5, 48 h, read-out: Activity
[10] = Growth inhibition of human LOXIMVI cells incubated for 48 hrs by sulforhodamine B assay; type: functional; conditions: LOX IMVI
How it was run: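 Cells were plated at 5,000–40,000 per well according to doubling time and preincubated 24 h at 37 °C in 5% CO2; time-zero plates were then TCA-fixed. Five concentrations (10-fold or ½-log dilutions, DMSO stock) were incubated 48 h. Cells were TCA-fixed, stained with 0.4% SRB and read at 515 nm. GI50 was taken where [(Ti−Tz)/(C−Tz)]×100 = 50.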

MDA-MB-435 = assay: Growth inhibition of human MDA-MB-435 cells assessed as cell growth at 10 uM incubated for 48 hrs by sulforhodamine B assay; type: functional; conditions: MDA-MB-435, 48 h, read-out: Activity
[11] = Growth inhibition of human SF295 cells assessed as cell growth at 10^-8 M incubated for 48 hrs by sulforhodamine B assay; type: functional; conditions: SF-295, 48 h, read-out: Activity
[12] = Growth inhibition of human MOLT4 cells assessed as cell growth at 10^-7 M incubated for 48 hrs by sulforhodamine B assay; type: functional; conditions: MOLT-4, 48 h, read-out: Activity
How it was run: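 Cells plated at 5,000–40,000/well according to doubling time and preincubated 24 h at 37 °C, 5% CO₂, with time-zero plates TCA-fixed. Drugs were kept as DMSO concentrates at 400× the top concentration and diluted in medium with 50 µg/ml gentamicin. Five 10-fold or ½-log dilutions were run for 48 h, followed by SRB staining and A515. Percent growth = (Ti−Tz)/(C−Tz)×100, or (Ti−Tz)/Tz×100 when Ti<Tz.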

NCI-H322M [13] = assay: Growth inhibition of human NCI-H322M cells assessed as cell growth at 10^-5 M incubated for 48 hrs by sulforhodamine B assay; type: functional; conditions: read-out: Activity
[14] = Growth inhibition of human UO31 cells assessed as cell growth at 10^-8 M incubated for 48 hrs by sulforhodamine B assay; type: functional; conditions: UO-31, 48 h, read-out: Activity
[15] = Growth inhibition of human SNB19 cells assessed as cell growth at 10^-7 M incubated for 48 hrs by sulforhodamine B assay; type: functional; conditions: SNB-19, 48 h, read-out: Activity
KM12 = assay: Growth inhibition of human KM12 cells assessed as cell growth at 10^-7 M incubated for 48 hrs by sulforhodamine B assay; type: functional; conditions: KM12, 48 h, read-out: Activity
[16] = Growth inhibition of human LOXIMVI cells assessed as cell growth at 10^-7 M incubated for 48 hrs by sulforhodamine B assay; type: functional; conditions: LOX IMVI, read-out: Activity

Sequence of Albumin (P02769 whole entry): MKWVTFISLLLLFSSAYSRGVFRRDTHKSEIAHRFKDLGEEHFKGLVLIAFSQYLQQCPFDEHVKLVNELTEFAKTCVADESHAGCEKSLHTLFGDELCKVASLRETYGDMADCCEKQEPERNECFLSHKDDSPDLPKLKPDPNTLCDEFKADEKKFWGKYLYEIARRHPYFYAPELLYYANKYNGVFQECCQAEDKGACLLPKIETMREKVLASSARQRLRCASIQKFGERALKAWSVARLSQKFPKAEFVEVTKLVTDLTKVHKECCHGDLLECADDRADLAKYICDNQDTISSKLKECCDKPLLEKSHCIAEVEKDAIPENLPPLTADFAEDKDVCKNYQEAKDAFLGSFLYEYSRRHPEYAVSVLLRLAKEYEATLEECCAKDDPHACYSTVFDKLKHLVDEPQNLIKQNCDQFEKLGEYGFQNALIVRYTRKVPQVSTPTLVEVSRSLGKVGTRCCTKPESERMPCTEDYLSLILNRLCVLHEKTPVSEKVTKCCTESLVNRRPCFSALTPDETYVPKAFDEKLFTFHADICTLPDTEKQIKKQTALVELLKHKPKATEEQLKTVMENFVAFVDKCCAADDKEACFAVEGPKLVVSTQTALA

| SMILES | growth at 0.01 µM [1] [%] | growth at 0.01 µM (SN12C) [%] | growth at 100 µM [2] [%] | growth at 10 µM [3] [%] | growth at 100 µM (SK-MEL-2 [4]) [%] | growth at 10 µM (EKVX) [%] | growth at 1 µM (Malme-3M) [%] | Activity (Albumin) [%] | growth at 0.1 µM (A498) [%] | growth at 10 µM (SK-MEL-2 [5]) [%] | growth at 0.1 µM (A549) [%] | growth at 0.1 µM [6] [%] | growth at 1 µM (SR) [%] | growth at 1 µM (NCI-H226) [%] | growth at 0.01 µM (NCI-H322M [8]) [%] | growth at 100 µM [9] [%] | growth at 0.01 µM (SK-MEL-5) [%] | GI50 ([10]; read-out: GI50) [nM] | GI50 ([10]; read-out: pGI50 (converted)) [nM] | growth at 10 µM (MDA-MB-435) [%] | also measured |
| --- | --- | --- | --- | --- | --- | --- | --- | --- | --- | --- | --- | --- | --- | --- | --- | --- | --- | --- | --- | --- | --- |
| c1ccc(-c2nc(Nc3ccc(-c4nc5ccccc5[nH]4)cc3)nc(N3CCOCC3)n2)cc1 | 94 | 96 | -94 | -60.6 | -83 | -66.9 | 103 | 72.27 | 84 | -85 | 97 | 93 | -20 | 117 | 95 | -90 | 101 | 489 | 490 | -81.1 | growth at 100 µM [7]: -48%; TGI ([10]; read-out: TGI): 2120 nM; TGI ([10]; read-out: pTGI (converted)): 2140 nM; growth at 0.01 µM [11]: 94%; growth at 0.1 µM [12]: 79%; growth at 10 µM (NCI-H322M [13]): -79%; growth at 0.01 µM [14]: 82%; growth at 0.1 µM [15]: 95%; growth at 0.1 µM (KM12): 97%; growth at 0.1 µM [16]: 96% |
| Fc1ccc(-c2nc(Nc3ccc(-c4nc5ccccc5[nH]4)cc3)nc(N3CCOCC3)n2)cc1 | 98 | 95 | -27 | -43.5 | -50 | 7.91 | 104 | 86.8 | 83 | -35 | 100 | 92 | 37 | 113 | 101 | -33 | 98 | 1780 | 1780 | -38 | growth at 100 µM [7]: 2%; TGI ([10]; read-out: TGI): 3590 nM; TGI ([10]; read-out: pTGI (converted)): 3630 nM; growth at 0.01 µM [11]: 93%; growth at 0.1 µM [12]: 96%; growth at 10 µM (NCI-H322M [13]): 16%; growth at 0.01 µM [14]: 88%; growth at 0.1 µM [15]: 97%; growth at 0.1 µM (KM12): 98%; growth at 0.1 µM [16]: 95% |
| c1ccc2[nH]c(-c3ccc(Nc4nc(N5CCCCC5)nc(N5CCOCC5)n4)cc3)nc2c1 | 96 | 95 | -32 | -37.8 | -68 | 27.7 | 98 | 72.31 | 81 | -38 | 96 | 96 | 44 | 89 | 90 | -33 | 97 | 1750 | 1740 | -27.3 | CC50 ([10]; read-out: LC50 (the source's name)): 7310 nM; TGI ([10]; read-out: TGI): 3580 nM; CC50 ([10]; read-out: pLC50 (the source's name) (converted)): 7240 nM; TGI ([10]; read-out: pTGI (converted)): 3550 nM; growth at 0.01 µM [11]: 94%; growth at 0.1 µM [12]: 100%; growth at 10 µM (NCI-H322M [13]): 29%; growth at 0.01 µM [14]: 85%; growth at 0.1 µM [15]: 98%; growth at 0.1 µM (KM12): 103%; growth at 0.1 µM [16]: 95% |
| Clc1ccc(-c2nc(Nc3ccc(-c4nc5ccccc5[nH]4)cc3)nc(N3CCOCC3)n2)cc1 | 97 | 95 | -67 | -87.6 | -40 | -91.3 | 111 | 97.67 | 82 | -87 | 99 | 98 | -19 | 100 | 96 | -26 | 100 | 189 | 191 | -86.1 | growth at 100 µM [7]: 2%; growth at 0.01 µM [11]: 97%; growth at 0.1 µM [12]: 90%; growth at 10 µM (NCI-H322M [13]): -80%; growth at 0.01 µM [14]: 79%; growth at 0.1 µM [15]: 95%; growth at 0.1 µM (KM12): 97%; growth at 0.1 µM [16]: 94% |
